Test results reported in ChEMBL document CHEMBL1134834, “Quinoxalinylethylpyridylthioureas (QXPTs) as potent non-nucleoside HIV-1 reverse transcriptase (RT) inhibitors. Further SAR studies and identification of a novel orally bioavailable hydrazine-based antiviral agent” (J Med Chem, 2001).

Assays:
[1] = target: Human immunodeficiency virus type 1 reverse transcriptase (Human immunodeficiency virus 1, UniProt Q72547, K103N); experiment: Inhibition of HIV-1 Mutant HIV-1 RT enzymes containing the single amino acid substitution K103N
[2] = target: Human immunodeficiency virus type 1 reverse transcriptase (Human immunodeficiency virus 1, UniProt Q72547, Y188L); experiment: Inhibition of HIV-1 Mutant HIV-1 RT enzymes containing the single amino acid substitution Y188L
[3] = Selectivity index was determined in C8166 cells; type: functional
Summary of the method: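 C8166 CD4+ T-cell line (HTLV-I genome, only tat expressed) acutely infected with lymphocytotropic HIV-1 IIIB. […] Read-out is HIV-p24 antigen in supernatants. AZT positive control was run at the same time. SI = IC50/EC50.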

[4] = Selectivity index was determined in CEM-SS cells; type: functional
Summary of the method: (§1)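 CEM-SS T4 lymphocytes infected with wild-type HIV-1. Protection from virus-induced cell death is scored against an AZT-treated positive control run under identical conditions. […] SI = IC50/EC50.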

NIH3T3 = experiment: Cytotoxicity on 3T3 fibroblasts (3T3F) murine cell line (O.D.=0.131+/-0.014); type: functional; conditions: Mus musculus, read-out: TC50 (the source's name)
CEM-SS [5] = experiment: Concentration which results in 50% survival of uninfected untreated control CEM-SS cells (cytotoxicity of the compound); type: functional, cell-based; conditions: Homo sapiens, read-out: IC50 (the source's name)
[6] = target: Human immunodeficiency virus type 1 reverse transcriptase (Human immunodeficiency virus 1, UniProt Q72547, V106A); experiment: Inhibition of HIV-1 Mutant HIV-1 RT enzymes containing the single amino acid substitution V106A
Mus musculus = species on record: Mus musculus; experiment: Cytotoxicity on NSO murine cell line (O.D.=0.125+/-0.015); type: functional; conditions: read-out: TC50 (the source's name)
[7] = target: T1, Human immunodeficiency virus type 1 reverse transcriptase (Human immunodeficiency virus 1, UniProt Q72547); experiment: Inhibition of HIV-1 wild-type RT
C8166 = experiment: Concentration which results in 50% survival of uninfected untreated control C8166 cells (cytotoxicity of the compound); type: functional, cell-based; conditions: Homo sapiens
Summary of the method: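 Toxicity in uninfected C8166 cells by MTT reduction to formazan, read spectrophotometrically.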

[8] = (§2) Cytotoxicity on normal human lymphocytes(HL) (O.D.=0.114+/-0.01); conditions: read-out: TC50 (the source's name)
[9] = target: Human immunodeficiency virus type 1 reverse transcriptase (Human immunodeficiency virus 1, UniProt Q72547, Y181I); experiment: Inhibition of HIV-1 Mutant HIV-1 RT enzymes containing the single amino acid substitution Y181I
[10] = target: T1, Human immunodeficiency virus type 1 reverse transcriptase; experiment: Inhibition of HIV-1 Mutant HIV-1 RT enzymes containing the single amino acid substitution […]
Daudi = experiment: Cytotoxicity on Daudi Human(DH) cell line (O.D.=0.129+/-0.018); type: functional; conditions: read-out: TC50 (the source's name)
CEM-SS [11] = experiment: Concentration which produces a 50% survival of HIV-1 infected cells relative to uninfected control CEM-SS cells (in vitro anti-HIV activity); type: functional, cell-based; conditions: Homo sapiens; summary of the method: as §1
[12] = tested on: Human immunodeficiency virus 1; experiment: Concentration which produces a 50% survival of HIV-1 infected cells relative to uninfected control C8166 cells; type: functional, organism-based; conditions: Human immunodeficiency virus 1, C8166
[13] = Selectivity index (IC50/EC50) was determined in CEM-SS cells; type: functional
Summary of the method: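 CEM-SS (T4 lymphocyte) cells infected with wild-type HIV-1 were scored for protection from virus-induced cell death. […] SI = IC50/EC50. An AZT-treated positive control was run in parallel under identical conditions.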

[14] = as §2; type: functional; conditions: read-out: TC50 (the source's name)
[15] = Selectivity index was (IC50/EC50) determined in C8166 cells; type: functional

| Structure (SMILES) | Ki [1] [µM] | Ki [2] [µM] | SI [3] | SI [4] | CC50 (NIH3T3) [µM] | CC50 (CEM-SS [5]) [µM] | Ki [6] [µM] | CC50 (Mus musculus) [µM] | Ki [7] [µM] | IC50 (C8166) [µM] | CC50 [8] [µM] | Ki [9] [µM] | Ki [10] [µM] | CC50 (Daudi) [µM] | EC50 (CEM-SS [11]) [µM] | EC50 [12] [µM] | SI [13] | CC50 [14] [µM] | SI [15] |
| --- | --- | --- | --- | --- | --- | --- | --- | --- | --- | --- | --- | --- | --- | --- | --- | --- | --- | --- | --- |
| O=c1c2cccn2c2c(F)cccc2n1CCNC(=S)Nc1ccc(Br)cn1 | 0.4 | 0.2 | 105 | >110 | 500 | > 2 | 0.06 | 520 | 0.04 | 21 | 510 | 0.9 | 0.8 | 510 | 0.0019 | 0.2 |  |  |  |
| Fc1cccc2c1nc(OCCNC(=S)Nc1ccc(Br)cn1)c1cccn12 | 0.35 | 0.7 |  |  | > 1000 | > 2 | 0.029 | > 1000 | 0.058 | 125 |  | 0.3 | 0.15 | > 1000 | 0.0029 | 0.02 | >690 | > 1000 | 6250 |
